Measurements as given in ChEMBL document CHEMBL4513216, “Probing the Open Global Health Chemical Diversity Library for Multistage-Active Starting Points for Next-Generation Antimalarials” (ACS Infect Dis, 2020).

Assay: Toxicity liver stage against HepG2, at 10uM
Format: cell-based
Parameters: test concentration 10 uM, cell line HepG2-A16-CD81EGFP
Details: human, HepG2-A16-CD81EGFP cells; read-out: INHIBITION
Outline: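 Uninfected HepG2-A16-CD81EGFP cells, 3 × 10^3 per well, 1536-well, plated on prespotted compound at 10 μM final, parasite-free screening media added to match infected plates; puromycin 10 μM positive, DMSO 0.5% negative; run in parallel with 48 h PbLuc assay at 37 °C, 5% CO2; viability by CellTiter-Glo luminescence, normalized to controls.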

Row | SMILES | cytotoxicity at 10 µM
1 | CC1CCN(S(=O)(=O)N2CCc3sccc3C2)CC1 | -30.8%
2 | CCOc1ccccc1CNS(=O)(=O)c1ccc2c(c1)CCCC(=O)N2 | 7.89%
3 | CCOc1ccc2[nH]c3c(N(C)CC4OCCO4)ncnc3c2c1 | 15.2%
4 | COCCn1cnc2ccc(NC(=O)c3ccccn3)cc2c1=O | -6.81%
5 | CCOc1ccccc1NC(=O)NCCc1ccoc1 | -1.18%
6 | c1cc(CN2CCC3(CC2)COC(COCC2CC2)C3)cs1 (configuration not stated) | -0.272%
7 | O=C(C1CCOC1)N1CCC2(CC1)COC2 (configuration not stated) | 3.06%
8 | Cc1ccc2c(c1)C1(CCN(S(C)(=O)=O)CC1)CN2C(=O)N(C)C | -121%
9 | O=C([C@H]1C[C@H]2OCC[C@H]2N(C(=O)c2ccnnc2)C1)N1CCCCO1 | 4%
10 | COC[C@H]1CCC[C@]12CN(Cc1cccc(C)n1)CCO2 | 2.23%
11 | CCS(=O)(=O)N1CCc2cc(C(=O)NC)c(N(C)C)nc2CC1 | -141%
12 | Cc1nn(C)c2cn(CC(=O)NC3CCSCC3)nc12 | 0.243%
13 | CCn1ncc2c(C(F)(F)F)cc(-c3cnn(C)c3)nc21 | 3.67%
14 | CN(C)CC1(O)CCN(C(=O)Cc2ccc3c(c2)CCC3)C1 (configuration not stated) | -7.84%
15 | Cc1cc(Nc2cnccn2)cc(C2CCCNC2)n1 (configuration not stated) | 4.75%
16 | COCCNC(=O)C(C)n1nc(-c2ccc(C)o2)cc(N)c1=O (configuration not stated) | 1.26%
17 | CN(c1cccnn1)[C@@H]1CC[C@@H]2CN(Cc3ccccc3C(=O)O)C[C@@H]21 | 7.43%
18 | Cc1ccc(S(=O)(=O)N2C[C@H]3C[C@H](NC(=O)C(C)C)[C@H]3C2)cc1 | -4.59%
19 | CC1CCCN(Cc2c(C3CC3)[nH]c3ncccc23)C1 (configuration not stated) | -34.1%
20 | CNC(=O)C1(c2cnccn2)CCCN1C(=O)c1ncccc1C (configuration not stated) | 4.22%
21 | Cc1nc(C2CCN(S(=O)(=O)c3ccc4c(c3)CCO4)CC2)n[nH]1 | -8.91%
22 | N#Cc1ccc(CS(=O)(=O)NC(=O)c2ccc3c(c2)COC3)cc1 | 3.65%
23 | Cc1cc(CSCc2csc(CS(C)(=O)=O)n2)no1 | -2.49%

Row | SMILES | cytotoxicity at 10 µM
24 | COc1ccccc1CC(NC(=O)N1CCOCC1)C(C)C (configuration not stated) | 4.29%
25 | Cc1nc(C(C)(C)NCc2ncc(C(C)C)o2)sc1C | 6.32%
26 | Cc1noc(NCc2cn(C)nc2-c2ccncc2)n1 | -3.48%
27 | CS(=O)(=O)N1CCC(CNc2c(Cl)cccc2C#N)CC1 | -6.67%
28 | N#CC1COCCN1C(=O)c1ccc2[nH]ccc2c1 (configuration not stated) | 14.4%
29 | COC(=O)c1ccc(NC(C)c2ccc3c(c2)CCC(=O)N3)nn1 (configuration not stated) | 2.52%
30 | Cc1cc(NC(=O)C2CCN(c3nnc(C)c(C)c3C#N)CC2)no1 | -4.11%
31 | Cc1nc(CN2CCN(S(=O)(=O)N3CCCCC3)CC2)oc1C | 3.64%
32 | CCn1ccnc1CN1CCN(C(C)C(=O)NCC(F)(F)F)CC1 (configuration not stated) | 9.73%
33 | CC(CC(=O)c1ccco1)NC(=O)c1ccon1 (configuration not stated) | -17.9%
34 | Cc1cccn2cc(CNS(=O)(=O)N3CCOCC3)nc12 | -6.6%
35 | COc1ccc(NC(=O)N2CCC(CSC)C2)cc1C (configuration not stated) | 3.36%
36 | Cc1cccc(C2(C(=O)NCC3CN(C)CCO3)CC2)c1 (configuration not stated) | -7.45%
37 | CC(C)CCS(=O)(=O)CC(=O)N1CCCC1c1cnn(C)c1 (configuration not stated) | 0.528%
38 | Cc1cn2c(CN(C)C(=O)c3cccnc3O)c(C)nc2s1 | -8.59%
39 | CC(Nc1ccc(CN2CCCC2=O)cc1)c1ccc(C#N)cc1 (configuration not stated) | 6.29%
40 | CC(C)(C)OC(=O)NCCNC(=O)c1cnc(-c2ccccc2)nc1 | 8.12%
41 | NS(=O)(=O)CCNC(=O)C1(c2ccccc2)CC1 | -0.18%
42 | CC(C)C1CN(C(=O)c2ccncc2)CCS1 (configuration not stated) | 9.72%
43 | Cc1nc(CCNC(=O)Nc2cc(C(F)(F)F)c[nH]c2=O)cs1 | 0.614%
44 | CCN(CC1CCOC1)C(=O)c1ccc(-c2ccsc2)nc1C (configuration not stated) | 6.39%
45 | O=C(CN1CCCC1Cn1cncn1)Nc1ccnn1C1CCCC1 (configuration not stated) | -1.07%
46 | CC(O)CN(c1ccccc1)S(=O)(=O)c1cc(C(=O)O)cc2c1CCC2 (configuration not stated) | 11.1%

Row | SMILES | cytotoxicity at 10 µM
47 | CC1CCCCN1C(=O)c1ccc(Br)s1 (configuration not stated) | -8.21%
48 | Cn1ccnc1-c1noc(NCc2ccc(Br)cc2)n1 | -4.32%
49 | O=C1CCC(=O)N1CCN1CCC(=Cc2ccccc2)CC1 | 8.82%
50 | CC(C)(CNC(=O)CSc1nnnn1C1CC1)c1ccccc1F | 13.4%
51 | CCCNC(=O)C(C)Nc1ccn(Cc2ccccn2)n1 (configuration not stated) | -5.95%
52 | CC(=O)N(Cc1noc(C)n1)C1CCN(CC2CCCC2)C1 (configuration not stated) | -12.3%
53 | CC(C)OCCOCc1cccc(NC(=O)N2CCCC(O)C2)c1 (configuration not stated) | -5.01%
54 | COC(C)C(=O)NS(=O)(=O)c1ccc(F)c(C(F)(F)F)c1 (configuration not stated) | -4.04%
55 | CCCc1noc(CS(=O)(=O)c2cccc(OC)c2)n1 | 17.4%
56 | CCCC(=O)NS(=O)(=O)c1ccc(C#N)c(C(F)(F)F)c1 | -12.8%
57 | O=C1C(Nc2nccn3cnnc23)CCN1c1cccc(Cl)c1 (configuration not stated) | -1.7%
58 | CCN(CC)C(=O)Nc1ccc(C(=O)N(C)C)c(C)c1 | 7.52%
59 | OC(CN1CCCc2cc(OC(F)F)ccc21)Cn1cccn1 (configuration not stated) | 6.85%
60 | CCN1CCCCC1C(=O)Nc1cccc(-c2nnc[nH]2)c1 (configuration not stated) | 4.03%
61 | Cc1ccc(N2CCCC(N(C)Cc3cc(C)no3)C2)nn1 (configuration not stated) | 11.9%
62 | CN(C)CCn1c(=O)oc2ccc(NC(=O)C3CCCO3)cc21 (configuration not stated) | 0.743%
63 | Cn1ccnc1CNC1CCCN(Cc2noc(C3CC3)n2)C1 (configuration not stated) | -11.1%
64 | O=C(CCc1cccc(F)c1F)N1CCN(Cc2ccco2)CC1 | -11.5%
65 | CS(=O)(=O)NCc1ncn2c1CN(C(=O)C1CCCO1)CCC2 (configuration not stated) | -110%
66 | CCN1C[C@H]2N(c3ncccn3)CCC[C@@]2(C(=O)NCC2CC2)C1 | -97.3%
67 | COc1cccc(C(C(=O)O)N2CCC(Cn3cccn3)CC2)c1OC (configuration not stated) | -1.77%
68 | NCC1CCCN(c2nc(-c3ccccc3)nc3c2CCNCC3)C1 (configuration not stated) | -10.3%
69 | COCCN(Cc1cnn(C)c1)CC1CCOC1 (configuration not stated) | -8.52%

Row | SMILES | cytotoxicity at 10 µM
70 | COc1ccccc1OC1CN(C(=O)C2CNCC(=O)N2)C1 (configuration not stated) | 5.46%
71 | CC(=O)N1Cc2cnc(C(C)(C)C)nc2C1 | -122%
72 | O=C(O)CNc1cc(-c2cc(C3CC3)ncn2)c2cc[nH]c2n1 | 7.69%
73 | CCC1c2cccn2CCN1C(=O)c1cc(OC)nc(OC)n1 (configuration not stated) | 15%
74 | CCc1ncc2c(n1)CN(c1cc(N3CCN(C)CC3)nc(N)n1)C2 | 22.8%
75 | CC(C)Cn1cncc1CNC(=O)c1cccc(Cn2cccn2)c1 | -3.12%
76 | CN1CCC(N(CCc2ccccc2)Cc2noc(C3CC3)n2)CC1 | -3.49%
77 | CCc1csc(CNC(=O)C(CC)n2cccn2)n1 (configuration not stated) | -0.651%
78 | Cc1cc(=O)[nH]c(SC(C)C(=O)N2CCCN(C3CCCC3)CC2)n1 (configuration not stated) | -8.04%
79 | Cc1nc2c(c(N(C)C)n1)CCN(C(=O)c1sccc1S(N)(=O)=O)C2 | -2.29%
80 | Cc1nc(CN2CCCC(NCc3ccc4c(c3)CCO4)C2)no1 (configuration not stated) | -3.61%
81 | CCc1nc(C2CCCN2Cc2ccno2)no1 (configuration not stated) | 2.52%
82 | c1ccc(Cc2noc(CN3CCc4cncnc4C3)n2)cc1 | -5.91%
83 | COc1cc(CCC(=O)NC(C)C)ccc1OCC(F)(F)F | -4.24%
84 | CCCc1nc(C)c(C(=O)NCCNc2ncccn2)s1 | -7.22%
85 | Cn1ncc2c(=O)[nH]c(CN3CCCC3CC(C)(C)C)nc21 (configuration not stated) | -1.09%
86 | Cn1ncc2c(=O)[nH]c(CN3CCCC3CCc3ccccc3)nc21 (configuration not stated) | -8.21%
87 | Cc1cccc(-c2nc(CNC3CCc4nc(C)nn4C3)no2)c1 (configuration not stated) | -4.3%
88 | CC(NCc1c(C(C)C)nn(C)c1N1CCOCC1)C(=O)N(C)C (configuration not stated) | -10.7%
89 | Cc1cc(CN2CCC(N(C)Cc3noc(C4CC4)n3)C2)on1 (configuration not stated) | 1.54%
90 | O=C(CCc1ccco1)N1CCCN(Cc2cscn2)CC1 | 3.28%
91 | CC(C)N1CCN(C(=O)C(C)n2cncn2)CC1 (configuration not stated) | 0.724%
92 | CSc1ccc(CNC(=O)NCC(O)c2cccc(F)c2)cc1 (configuration not stated) | -6.16%

Row | SMILES | cytotoxicity at 10 µM
93 | Cc1cnc(C(=O)NCc2ccc3c(c2)CCCN3C)cn1 | -4.92%
94 | CC(C)=CCN1CCOC(Cn2cccn2)C1 (configuration not stated) | 2.4%
95 | CC(C)CN1CC(C(=O)NCc2cccnc2-n2cccn2)CC1=O (configuration not stated) | -1.04%
96 | CCc1noc(CNCC2CCCN2c2cccnn2)n1 (configuration not stated) | 2.11%
97 | Cc1nnc(C2Cc3ccccc3CN2Cc2c(C)noc2C)o1 (configuration not stated) | -13.7%
98 | Cc1nnc(CN(C)CC2CCCN2c2cccnn2)o1 (configuration not stated) | -0.514%
99 | O=C(NCCNc1ncccn1)C1CC(=O)N(CC(F)(F)F)C1 (configuration not stated) | -9.02%
100 | Cc1nnc(N2C[C@H](OCc3ccncc3)[C@H]3OCCC[C@H]32)s1 | 13.6%
101 | O=C(C[C@@H]1COC[C@H]2CN(Cc3ccncc3)C[C@@H]12)N1CCOCC1 | 6.59%
102 | Cn1ccnc1NC[C@@H]1CCC[C@@H]2CN(Cc3cccnc3)C[C@@H]21 | 5.55%
103 | O=C(Cc1ccccc1)N1CCCC2(COCCN(CC3CC3)C2)C1 (configuration not stated) | -1.03%
104 | C[C@H]1CN(Cc2cccc(F)c2)C[C@@]12CCN(CC(=O)N(C)C)C2=O | -7.13%
105 | Cn1nnc2c1CCN(C(=O)C1CCC1)C2COCCN1CCCC1 (configuration not stated) | 11%
106 | CC[C@H]1N(CC2CCC2)CCC[C@]12CCC(=O)N2Cc1ccncc1 | -0.508%
107 | CCOCC1CN(C(=O)CS(C)(=O)=O)Cc2cnn(C)c21 (configuration not stated) | -6.63%
108 | COCC1CN(c2ccncn2)Cc2cnn(CC3CCCC3)c21 (configuration not stated) | 4.83%
109 | COCC1CC2(CCN(S(=O)(=O)C3CC3)CC2)CN1c1ncccn1 (configuration not stated) | -2.01%
110 | CN1CC(=O)N(c2cccc(F)c2)CC12CCN(CC1CC1)C2 (configuration not stated) | 2.26%
111 | CO[C@@H]1CCN(C(=O)Cc2cccc(F)c2)[C@H]1Cc1cccnc1 | -4.89%
112 | CC(=O)N1CCN(Cc2ccco2)CC2(CC(=O)N(C)C2)C1 (configuration not stated) | -3.81%
